ChEMBL document CHEMBL1137737, “Synthesis, antimicrobial and cytotoxic activities of 1,3,4-oxadiazoles, 1,3,4-thiadiazoles and 1,2,4-triazoles” (Eur J Med Chem, 2009)
≈ marks a conversion by molar mass, not a printed value. Calls of active or inactive are those of the source. The calls are words filed in the database; no cut-off is given here.

Columns and labels:
[1] = system: Staphylococcus aureus; assay: Antibacterial activity against Staphylococcus aureus NCIM 5021 at 100 ug/disk after 24 hrs by agar disc-diffusion method; assay type: functional; conditions: NCIM 5021, 24 h, read-out: DIZ
Method in brief: (§1)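 Sterile 6 mm filter-paper discs are soaked in compound solution in DMSO and placed on nutrient agar plates already inoculated with each organism. Plates are incubated at 37 °C. The diameter of the growth-inhibition zone is read after 24 h for bacteria and after 48 h for fungi.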

[2] = system: Bacillus subtilis; assay: Antibacterial activity against Bacillus subtilis NCIM 2063 at 100 ug/disk after 24 hrs by agar disc-diffusion method; assay type: functional; conditions: NCIM 2063, 24 h, read-out: DIZ; method in brief: as §1
[3] = system: Klebsiella pneumoniae; assay: Antibacterial activity against Klebsiella pneumoniae NCIM 2957 at 100 ug/disk after 24 hrs by agar disc-diffusion method; assay type: functional; conditions: NCIM 2957, 24 h, read-out: DIZ; method in brief: as §1
[4] = system: Proteus vulgaris; assay: Antibacterial activity against Proteus vulgaris NCIM 2027 at 100 ug/disk after 24 hrs by agar disc-diffusion method; assay type: functional; conditions: NCIM 2027, 24 h, read-out: DIZ; method in brief: as §1
[5] = system: Fusarium solani; assay: Antifungal activity against Fusarium solani NCIM 1330 at 100 ug/disk after 48 hrs by agar disc-diffusion method; assay type: functional; conditions: NCIM 1330, 48 h, read-out: DIZ; method in brief: as §1
[6] = system: Curvularia lunata; assay: Antifungal activity against Curvularia lunata NCIM 716 at 100 ug/disk after 48 hrs by agar disc-diffusion method; assay type: functional; conditions: NCIM 716, 48 h, read-out: DIZ; method in brief: as §1
[7] = system: Aspergillus niger; assay: Antifungal activity against Aspergillus niger NCIM 596 at 100 ug/disk after 48 hrs by agar disc-diffusion method; assay type: functional; conditions: NCIM 596, 48 h, read-out: DIZ; method in brief: as §1
[8] = system: Staphylococcus aureus; assay: Antibacterial activity against Staphylococcus aureus NCIM 5021 at 200 ug/disk after 24 hrs by agar disc-diffusion method; assay type: functional; conditions: NCIM 5021, 24 h, read-out: DIZ; method in brief: as §1
[9] = system: Bacillus subtilis; assay: Antibacterial activity against Bacillus subtilis NCIM 2063 at 200 ug/disk after 24 hrs by agar disc-diffusion method; assay type: functional; conditions: NCIM 2063, 24 h, read-out: DIZ; method in brief: as §1
[10] = system: Klebsiella pneumoniae; assay: Antibacterial activity against Klebsiella pneumoniae NCIM 2957 at 200 ug/disk after 24 hrs by agar disc-diffusion method; assay type: functional; conditions: NCIM 2957, 24 h, read-out: DIZ; method in brief: as §1
[11] = system: Proteus vulgaris; assay: Antibacterial activity against Proteus vulgaris NCIM 2027 at 200 ug/disk after 24 hrs by agar disc-diffusion method; assay type: functional; conditions: NCIM 2027, 24 h, read-out: DIZ; method in brief: as §1
[12] = system: Fusarium solani; assay: Antifungal activity against Fusarium solani NCIM 1330 at 200 ug/disk after 48 hrs by agar disc-diffusion method; assay type: functional; conditions: NCIM 1330, 48 h, read-out: DIZ; method in brief: as §1
[13] = system: Curvularia lunata; assay: Antifungal activity against Curvularia lunata NCIM 716 at 200 ug/disk after 48 hrs by agar disc-diffusion method; assay type: functional; conditions: NCIM 716, 48 h, read-out: DIZ; method in brief: as §1
[14] = system: Aspergillus niger; assay: Antifungal activity against Aspergillus niger NCIM 596 at 200 ug/disk after 48 hrs by agar disc-diffusion method; assay type: functional; conditions: NCIM 596, 48 h, read-out: DIZ; method in brief: as §1
[15] = system: Staphylococcus aureus; assay: Antibacterial activity against Staphylococcus aureus NCIM 5021 after 24 hrs by microdilution susceptibility method; assay type: functional; conditions: NCIM 5021, 24 h
Method in brief: (§2)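 This is a microdilution susceptibility test. Organism suspensions are inoculated into wells holding the dilution series, then incubated at 36 °C for 24 h (bacteria) or 48 h (fungi). MIC is the lowest concentration giving no turbidity, i.e. complete inhibition of visible growth.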

[16] = system: Bacillus subtilis; assay: Antibacterial activity against Bacillus subtilis NCIM 2063 after 24 hrs by microdilution susceptibility method; assay type: functional; conditions: NCIM 2063, 24 h; method in brief: as §2
[17] = system: Klebsiella pneumoniae; assay: Antibacterial activity against Klebsiella pneumoniae NCIM 2957 after 24 hrs by microdilution susceptibility method; assay type: functional; conditions: NCIM 2957, 24 h; method in brief: as §2
[18] = system: Proteus vulgaris; assay: Antibacterial activity against Proteus vulgaris NCIM 2027 after 24 hrs by microdilution susceptibility method; assay type: functional; conditions: NCIM 2027, 24 h; method in brief: as §2
[19] = system: Fusarium solani; assay: Antifungal activity against Fusarium solani NCIM 1330 after 48 hrs by microdilution susceptibility method; assay type: functional; conditions: NCIM 1330, 48 h; method in brief: as §2
[20] = system: Curvularia lunata; assay: Antifungal activity against Curvularia lunata NCIM 716 after 48 hrs by microdilution susceptibility method; assay type: functional; conditions: NCIM 716, 48 h; method in brief: as §2
[21] = system: Aspergillus niger; assay: Antifungal activity against Aspergillus niger NCIM 596 after 48 hrs by microdilution susceptibility method; assay type: functional; conditions: NCIM 596, 48 h; method in brief: as §2
[22] = system: A549; assay: Cytotoxicity against human A549 cells at 250 uM by MTT assay; assay type: functional, cell-based
Method in brief: (§3)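 A549 lung adenocarcinoma cells are grown in DMEM with 10% FBS and penicillin–streptomycin. Compounds come from a 10 mM DMSO stock, are diluted in medium, and are added 2–4 h after plating. Viability is (treated − background)/(untreated − background) × 100, with a DMSO vehicle control. The experiment was run in duplicate with triplicate readings.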

[23] = system: A549; assay: Cytotoxicity against human A549 cells at 250 uM by MTT assay relative to control; assay type: functional; method in brief: as §3
[24] = system: A549; assay: Cytotoxicity against human A549 cells at 250 uM by MTT assay in presence of 0.2% fetal bovine serum; assay type: functional
Method in brief: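 MTT viability assay on A549 cells as for the other cytotoxicity lines, but with 0.2% serum in the medium in place of 10% FBS. Compounds are diluted in medium from a 10 mM DMSO stock and exposure lasts 48 h.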

MIC [15]	MIC [16]	MIC [17]	MIC [19]	MIC [20]	MIC [21]	Structure (SMILES)	zone of inhibition at 100 µg/disc [1]	zone of inhibition at 100 µg/disc [2]	zone of inhibition at 100 µg/disc [3]	zone of inhibition at 100 µg/disc [4]	zone of inhibition at 100 µg/disc [5]	zone of inhibition at 100 µg/disc [6]	zone of inhibition at 100 µg/disc [7]	zone of inhibition at 200 µg/disc [8]	zone of inhibition at 200 µg/disc [9]	zone of inhibition at 200 µg/disc [10]	zone of inhibition at 200 µg/disc [11]	zone of inhibition at 200 µg/disc [12]	zone of inhibition at 200 µg/disc [13]	zone of inhibition at 200 µg/disc [14]	other results
25 µg/mL (≈ 62.9 µM)	25 µg/mL (≈ 62.9 µM)	50 µg/mL (≈ 126 µM)	100 µg/mL (≈ 252 µM)	50 µg/mL (≈ 126 µM)	50 µg/mL (≈ 126 µM)	Nn1c(CS(=O)(=O)Cc2ccc(Cl)cc2)nnc1-c1ccccc1Cl	32 mm	37 mm	33 mm	31 mm	29 mm	27 mm	22 mm	37 mm	39 mm	36 mm	34 mm	32 mm	31 mm	24 mm	MIC [18]: 100 µg/mL (≈ 252 µM); Activity [22]: Active; Activity [23]: 50%; Activity [24]: 50%
100 µg/mL (≈ 274 µM)	200 µg/mL (≈ 548 µM)	200 µg/mL (≈ 548 µM)	200 µg/mL (≈ 548 µM)	200 µg/mL (≈ 548 µM)	200 µg/mL (≈ 548 µM)	O=S(=O)(Cc1ccc(Cl)cc1)Cc1nnc(-c2ccccc2)s1	28 mm	24 mm	19 mm	17 mm	24 mm	23 mm	17 mm	30 mm	28 mm	23 mm	22 mm	27 mm	25 mm	20 mm	MIC [18]: 200 µg/mL (≈ 548 µM)
200 µg/mL (≈ 519 µM)	200 µg/mL (≈ 519 µM)	400 µg/mL (≈ 1040 µM)	200 µg/mL (≈ 519 µM)	200 µg/mL (≈ 519 µM)	200 µg/mL (≈ 519 µM)	O=S(=O)(Cc1nnc(-c2ccccc2Cl)s1)c1ccc(Cl)cc1	21 mm	19 mm	16 mm	19 mm	20 mm	19 mm	17 mm	23 mm	23 mm	19 mm	21 mm	24 mm	22 mm	21 mm	MIC [18]: 400 µg/mL (≈ 1040 µM)
50 µg/mL (≈ 125 µM)	100 µg/mL (≈ 250 µM)	100 µg/mL (≈ 250 µM)	100 µg/mL (≈ 250 µM)	100 µg/mL (≈ 250 µM)	100 µg/mL (≈ 250 µM)	O=S(=O)(Cc1ccc(Cl)cc1)Cc1nnc(-c2ccccc2Cl)s1	29 mm	27 mm	20 mm	20 mm	28 mm	25 mm	20 mm	33 mm	31 mm	24 mm	23 mm	31 mm	27 mm	23 mm	MIC [18]: 200 µg/mL (≈ 501 µM)
400 µg/mL (≈ 1040 µM)	400 µg/mL (≈ 1040 µM)	400 µg/mL (≈ 1040 µM)	200 µg/mL (≈ 522 µM)	200 µg/mL (≈ 522 µM)	400 µg/mL (≈ 1040 µM)	Nn1c(CS(=O)(=O)c2ccc(Cl)cc2)nnc1-c1ccccc1Cl	19 mm	16 mm	18 mm	19 mm	24 mm	23 mm	20 mm	23 mm	18 mm	20 mm	20 mm	27 mm	25 mm	24 mm	MIC [18]: 400 µg/mL (≈ 1040 µM)
400 µg/mL (≈ 1220 µM)	400 µg/mL (≈ 1220 µM)	200 µg/mL (≈ 609 µM)	200 µg/mL (≈ 609 µM)	200 µg/mL (≈ 609 µM)	400 µg/mL (≈ 1220 µM)	Nn1c(CS(=O)(=O)Cc2ccccc2)nnc1-c1ccccc1	22 mm	23 mm	18 mm	17 mm	19 mm	22 mm	17 mm	24 mm	26 mm	22 mm	22 mm	21 mm	24 mm	21 mm	MIC [18]: 200 µg/mL (≈ 609 µM)
200 µg/mL (≈ 522 µM)	400 µg/mL (≈ 1040 µM)		200 µg/mL (≈ 522 µM)	200 µg/mL (≈ 522 µM)	200 µg/mL (≈ 522 µM)	O=S(=O)(Cc1ccc(Cl)cc1)Cc1nnc(-c2ccccc2Cl)o1	20 mm	19 mm	17 mm	15 mm	18 mm	16 mm	17 mm	23 mm	21 mm	20 mm	18 mm	22 mm	19 mm	21 mm	Activity [23]: 50%; Activity [24]: 50%
200 µg/mL (≈ 605 µM)	200 µg/mL (≈ 605 µM)	200 µg/mL (≈ 605 µM)	200 µg/mL (≈ 605 µM)	200 µg/mL (≈ 605 µM)	200 µg/mL (≈ 605 µM)	O=S(=O)(Cc1ccccc1)Cc1nnc(-c2ccccc2)s1	24 mm	22 mm	17 mm	16 mm	18 mm	21 mm	16 mm	29 mm	25 mm	22 mm	24 mm	20 mm	23 mm	19 mm	MIC [18]: 400 µg/mL (≈ 1210 µM)
